Laboratory results published in ChEMBL document CHEMBL4431385, “Substituted tetracyclic indole core derivatives of HCV NS5A inhibitor MK-8742” (Bioorg Med Chem Lett, 2016).
Substitutions are numbered along the chain they refer to.

Columns and labels:
[1] = target: T1, Nonstructural protein 5A (Hepatitis C virus) (UniProt Q5L478); experiment: Inhibition of HCV GT4a NS5A assessed as suppression of replicon RNA level by real-time PCR analysis; settings: Hepatitis C virus subtype 4a
T1 sequence (whole entry): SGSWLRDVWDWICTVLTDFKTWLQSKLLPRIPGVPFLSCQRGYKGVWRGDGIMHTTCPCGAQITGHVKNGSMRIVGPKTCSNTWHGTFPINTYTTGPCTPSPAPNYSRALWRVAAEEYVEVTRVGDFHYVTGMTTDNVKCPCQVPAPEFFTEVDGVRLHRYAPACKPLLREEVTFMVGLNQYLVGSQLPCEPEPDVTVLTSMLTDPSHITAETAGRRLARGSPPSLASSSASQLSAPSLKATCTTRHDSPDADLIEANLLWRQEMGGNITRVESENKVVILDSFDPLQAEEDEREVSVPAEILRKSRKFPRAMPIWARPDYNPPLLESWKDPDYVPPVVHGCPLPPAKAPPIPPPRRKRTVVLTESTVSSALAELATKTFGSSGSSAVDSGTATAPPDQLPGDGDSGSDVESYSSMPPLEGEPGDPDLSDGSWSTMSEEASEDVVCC

[2] = target: T1, Nonstructural protein 5A (Hepatitis C virus); experiment: Inhibition of HCV GT2a NS5A assessed as suppression of replicon RNA level by real-time PCR analysis; settings: Hepatitis C virus subtype 2a
[3] = target: T1, Nonstructural protein 5A (Hepatitis C virus); experiment: Inhibition of HCV GT1b NS5A assessed as suppression of replicon RNA level by real-time PCR analysis; settings: Hepatitis C virus subtype 1b
[4] = test system: Nonstructural protein 5A (Hepatitis C virus), Q5L478 [UNDEFINED MUTATION]; experiment: Inhibition of HCV GT1a NS5A L31V mutant assessed as suppression of replicon RNA level by real-time PCR analysis; settings: Hepatitis C virus subtype 1a
[5] = test system: T2, Nonstructural protein 5A (Hepatitis C virus), Q5L478 [Y93H]; experiment: Inhibition of HCV GT1a NS5A Y93H mutant assessed as suppression of replicon RNA level by real-time PCR analysis; settings: Hepatitis C virus subtype 1a
T2 sequence (whole entry): T1 sequence (whole entry) with Y93H

[6] = target: T1, Nonstructural protein 5A (Hepatitis C virus); experiment: Inhibition of HCV GT3a NS5A assessed as suppression of replicon RNA level by real-time PCR analysis; settings: Hepatitis C virus subtype 3a
[7] = target: T1, Nonstructural protein 5A (Hepatitis C virus); experiment: Inhibition of HCV GT2b NS5A assessed as suppression of replicon RNA level by real-time PCR analysis; settings: Hepatitis C virus subtype 2b
Summary of the method: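 GT2b replicon, which carries the naturally occurring NS5A 31M resistance-associated variant; potency given as EC90 in nM.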

[8] = target: T1, Nonstructural protein 5A (Hepatitis C virus); experiment: Inhibition of HCV GT1a NS5A assessed as suppression of replicon RNA level by real-time PCR analysis; settings: Hepatitis C virus subtype 1a

SMILES	EC90 [1]	EC90 [2]	EC90 [3]	EC90 [4]	EC90 [5]	EC90 [6]	EC90 [7]	EC90 [8]
COC(=O)N[C@H](C(=O)N1CCC[C@H]1c1ncc(-c2ccc3c(c2)OCn2c-3cc3cc(-c4cnc([C@@H]5CCCN5C(=O)[C@@H](NC(=O)OC)C(C)C)[nH]4)c(F)cc32)[nH]1)C(C)C	0.2 nM	0.02 nM	0.007 nM	68 nM	77 nM	5 nM	150 nM	0.007 nM
COC(=O)N[C@H](C(=O)N1CCC[C@H]1c1ncc(-c2ccc3c(c2)OCn2c-3c(Cc3ccccc3)c3cc(-c4cnc([C@@H]5CCCN5C(=O)[C@@H](NC(=O)OC)C(C)C)[nH]4)ccc32)[nH]1)C(C)C	–	–	0.01 nM	9 nM	187 nM	–	28 nM	0.1 nM
COC(=O)N[C@H](C(=O)N1C[C@H](F)C[C@H]1c1ncc(-c2ccc3c(c2)OC(c2ccccc2)n2c-3cc3cc(-c4cnc([C@@H]5C[C@@H](F)CN5C(=O)[C@@H](NC(=O)OC)C(C)C)[nH]4)ccc32)[nH]1)C(C)C (mixture of isomers)	0.2 nM	0.7 nM	0.004 nM	10 nM	2 nM	2 nM	63 nM	0.01 nM
COC(=O)N[C@H](C(=O)N1C[C@H](F)C[C@H]1c1ncc(-c2ccc3c(c2)OC(c2ccccc2)n2c-3c(F)c3cc(-c4cnc([C@@H]5C[C@@H](F)CN5C(=O)[C@@H](NC(=O)OC)C(C)C)[nH]4)ccc32)[nH]1)C(C)C (mixture of isomers)	0.3 nM	0.3 nM	0.005 nM	7 nM	2 nM	8 nM	58 nM	0.02 nM
COC(=O)N[C@H](C(=O)N1CCC[C@H]1c1ncc(-c2cc(F)c3c(c2)O[C@@H](c2ccccc2)n2c-3c(Cl)c3cc(-c4cnc([C@@H]5CCCN5C(=O)[C@@H](NC(=O)OC)C(C)C)[nH]4)ccc32)[nH]1)C(C)C	0.04 nM	0.03 nM	0.006 nM	0.4 nM	51 nM	2 nM	42 nM	0.02 nM
COC(=O)N[C@H](C(=O)N1CCC[C@H]1c1ncc(-c2ccc3c(c2)OCn2c-3cc3cc(-c4cnc([C@@H]5CCCN5C(=O)[C@@H](NC(=O)OC)C(C)C)[nH]4)ccc32)[nH]1)C(C)C	0.2 nM	0.02 nM	0.02 nM	7 nM	100 nM	1 nM	76 nM	0.02 nM
COC(=O)N[C@H](C(=O)N1CCC[C@H]1c1ncc(-c2cc(F)c3c(c2)OC(c2ccccc2)n2c-3cc3cc(-c4cnc([C@@H]5C[C@@H](F)CN5C(=O)[C@@H](NC(=O)OC)C(C)C)[nH]4)ccc32)[nH]1)C(C)C (mixture of isomers)	0.05 nM	0.01 nM	0.003 nM	2 nM	4 nM	0.3 nM	32 nM	0.003 nM
COC(=O)N[C@H](C(=O)N1CCC[C@H]1c1nc(-c2ccc3c(c2)O[C@@H](c2ccccc2)n2c-3cc3cc(-c4c[nH]c([C@@H]5CCCN5C(=O)[C@@H](NC(=O)OC)C(C)C)n4)ccc32)c[nH]1)C(C)C	0.016 nM	0.019 nM	–	–	–	0.12 nM	–	–
COC(=O)N[C@H](C(=O)N1CCC[C@H]1c1ncc(-c2ccc3c(c2)OCn2c-3cc3cc(-c4cnc([C@@H]5CCCN5C(=O)[C@@H](NC(=O)OC)C(C)C)[nH]4)cc(F)c32)[nH]1)C(C)C	0.2 nM	0.1 nM	0.01 nM	3 nM	139 nM	> 10 nM	> 100 nM	0.1 nM
COC(=O)N[C@H](C(=O)N1CCC[C@H]1c1ncc(-c2ccc3c(c2)cc2n3C(c3cccc(OC)c3)Oc3cc(-c4cnc([C@@H]5C[C@@H](F)CN5C(=O)[C@@H](NC(=O)OC)C(C)C)[nH]4)cc(F)c3-2)[nH]1)C(C)C (stereo partly drawn)	–	–	0.007 nM	0.3 nM	0.6 nM	0.1 nM	19 nM	0.002 nM
COC(=O)N[C@H](C(=O)N1CCC[C@H]1c1ncc(-c2ccc3c(c2)O[C@@H](c2ccccc2)n2c-3c(F)c3cc(-c4cnc([C@@H]5CCCN5C(=O)[C@@H](NC(=O)OC)C(C)C)[nH]4)ccc32)[nH]1)C(C)C	0.06 nM	0.004 nM	0.007 nM	0.7 nM	25 nM	0.3 nM	15 nM	0.007 nM
COC(=O)N[C@H](C(=O)N1CCC[C@H]1c1ncc(-c2ccc3c(c2)cc2n3C(c3ccccc3)Oc3cc(-c4cnc([C@@H]5C[C@@H](F)CN5C(=O)[C@@H](NC(=O)OC)C(C)C)[nH]4)cc(F)c3-2)[nH]1)C(C)C (mixture of isomers)	0.07 nM	0.04 nM	0.003 nM	2 nM	1 nM	0.1 nM	16 nM	0.004 nM
COC(=O)N[C@H](C(=O)N1CCC[C@H]1c1ncc(-c2ccc3c(c2)c(F)c2n3C(c3ccccc3)Oc3cc(-c4cnc([C@@H]5C[C@@H](F)CN5C(=O)[C@@H](NC(=O)OC)C(C)C)[nH]4)ccc3-2)[nH]1)C(C)C (stereo partly drawn)	0.04 nM	0.003 nM	0.001 nM	1 nM	2 nM	0.2 nM	33 nM	0.002 nM
COC(=O)N[C@H](C(=O)N1CCC[C@H]1c1ncc(-c2ccc3c(c2)OCn2c-3c(C3CC3)c3cc(-c4cnc([C@@H]5CCCN5C(=O)[C@@H](NC(=O)OC)C(C)C)[nH]4)ccc32)[nH]1)C(C)C	0.3 nM	0.005 nM	0.004 nM	8 nM	100 nM	10 nM	122 nM	0.03 nM
COC(=O)N[C@H](C(=O)N1CCC[C@H]1c1ncc(-c2ccc3c(c2)cc2n3[C@H](c3ccccc3)Oc3c-2ccc(-c2cnc([C@@H]4CCCN4C(=O)[C@@H](NC(=O)OC)C(C)C)[nH]2)c3F)[nH]1)C(C)C	1 nM	0.4 nM	0.003 nM	36 nM	> 100 nM	> 10 nM	> 100 nM	0.04 nM
COC(=O)N[C@H](C(=O)N1CCC[C@H]1c1ncc(-c2ccc3c(c2)cc2n3[C@H](c3ccccc3)Oc3cc(-c4cnc([C@@H]5CCCN5C(=O)[C@@H](NC(=O)OC)C(C)C)[nH]4)c(F)cc3-2)[nH]1)C(C)C	0.02 nM	0.003 nM	0.003 nM	1 nM	62 nM	1 nM	> 100 nM	0.003 nM
COC(=O)N[C@H](C(=O)N1C[C@H](F)C[C@H]1c1ncc(-c2cc(F)c3c(c2)OC(c2cccc(OC(F)(F)F)c2)n2c-3cc3cc(-c4cnc([C@@H]5C[C@@H](F)CN5C(=O)[C@@H](NC(=O)OC)C(C)C)[nH]4)ccc32)[nH]1)C(C)C (stereo partly drawn)	–	–	0.005 nM	7 nM	0.2 nM	–	52 nM	0.006 nM
COC(=O)N[C@H](C(=O)N1CCC[C@H]1c1ncc(-c2ccc3c(c2)OC(c2ccccc2)n2c-3c(F)c3cc(-c4cnc([C@@H]5C[C@@H](F)CN5C(=O)[C@@H](NC(=O)OC)C(C)C)[nH]4)ccc32)[nH]1)C(C)C (mixture of isomers)	0.1 nM	0.03 nM	0.003 nM	2 nM	2 nM	2 nM	–	0.005 nM
COC(=O)N[C@H](C(=O)N1CCC[C@H]1c1ncc(-c2ccc3c(c2)OCn2c-3c(-c3ccccc3)c3cc(-c4cnc([C@@H]5CCCN5C(=O)[C@@H](NC(=O)OC)C(C)C)[nH]4)ccc32)[nH]1)C(C)C	0.09 nM	0.01 nM	0.004 nM	4 nM	5000 nM	3 nM	204 nM	0.09 nM
